# Published values gathered from unrelated publications.
# Lines come from different studies, so protocols differ.
# Target: Mitogen-activated protein kinase 12 (MAPK12, Homo sapiens, UniProt P53778)
# Sequence (P53778 1-367, as in one of the studies): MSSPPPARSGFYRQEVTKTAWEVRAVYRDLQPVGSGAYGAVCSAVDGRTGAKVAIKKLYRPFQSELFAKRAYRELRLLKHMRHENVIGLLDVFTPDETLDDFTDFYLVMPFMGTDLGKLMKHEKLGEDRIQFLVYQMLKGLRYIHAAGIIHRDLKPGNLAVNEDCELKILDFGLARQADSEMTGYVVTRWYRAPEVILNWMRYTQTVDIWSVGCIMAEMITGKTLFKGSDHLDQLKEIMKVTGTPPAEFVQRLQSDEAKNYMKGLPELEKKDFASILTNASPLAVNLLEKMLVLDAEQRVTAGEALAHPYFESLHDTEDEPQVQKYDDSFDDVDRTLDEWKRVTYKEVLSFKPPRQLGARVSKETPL
SMILES,observed,action,method,tested at,endpoint,value
CC(C)(C)c1cc(C=C(C#N)C#N)cc(Br)c1O,enzyme activity,inhibitor,,0.5 µM,remaining activity,102%
Cn1cc(-c2cc(F)cc(N3CCn4c(cc5c4CCCC5)C3=O)c2CO)cc(Nc2ccc(N3CCN(C4COC4)CC3)cn2)c1=O,enzyme activity,inhibitor,,0.1 µM,inhibition,16%
COc1ncccc1-c1cnn2ccc(N3CCN(C(=O)OC(C)C)CC3)nc12,binding,,competition with immobilised ligand,1 µM,remaining binding,100%
O=c1[nH]c2ccccc2n1C1CCN(Cc2ccc(-c3[nH]c4cc5ncnc5cc4nc3-c3ccccc3)cc2)CC1,cell-free assay,,,0.5 µM,remaining signal,93.1%
Cn1cncc1[C@](O)(COc1ccc(C#N)cc1-c1ccc(OC(F)(F)F)cc1)c1ccc(C#N)cc1,cell-free assay,,competition with immobilised ligand,1 µM,remaining binding,100%
Cc1nn(C)cc1-c1nc2c(N3CCN(Cc4ccc(Cl)cc4)CC3)c(Cl)cnc2[nH]1,binding,,competition with immobilised ligand,1 µM,remaining binding,100%
Cn1cc(-c2cccc(N3CCc4c(sc5c4CC(C)(C)C5)C3=O)c2CO)cc(Nc2ccncn2)c1=O,enzyme activity,inhibitor,,1 µM,inhibition,11%
Nc1ncc(-c2nc(N3CCOCC3)nc(N3CCOCC3)n2)c(C(F)F)n1,binding,,competition with immobilised ligand,10 µM,remaining binding,100%
